# ChEMBL document CHEMBL1156597, “Structure-activity relationship of kahalalide F synthetic analogues” (J Med Chem, 2008)
# Key:
# [1] = system: DU-145; assay: Cytotoxicity against human DU145 cells after 48 hrs by SRB assay; format: functional, cell-based; details: Homo sapiens, DU-145, 48 h; for CC50: read-out: LC50 (the source's name)
# Summary of the method: (§1)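 Cells grown in RPMI 1640 with 10% FBS and penicillin/streptomycin at 37 °C and 5% CO₂, trypsinized, then seeded at 5 × 10³/well. After 18 h drug-free attachment, samples in DMSO/EtOH/PBS (0.5:0.5:99) were added for 48 h continuous exposure. Cells were fixed with cold TCA (1 h, 4 °C) and stained with SRB (10 min). Tris-solubilized stain read at 490 nm. Triplicate wells, mean ± SD; GI₅₀ derived.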
# [2] = system: LNCaP; assay: Cytotoxicity against human LNcaP cells after 48 hrs by SRB assay; format: functional; details: for CC50: read-out: LC50 (the source's name); summary of the method: as §1
# [3] = Cytotoxicity against human IGROV cells after 48 hrs by SRB assay; format: functional; details: for CC50: read-out: LC50 (the source's name); summary of the method: as §1
# [4] = Cytotoxicity against human IGROV-ET cells after 48 hrs by SRB assay; format: functional; details: for CC50: read-out: LC50 (the source's name); summary of the method: as §1
# [5] = system: SK-BR-3; assay: Cytotoxicity against human SKBR3 cells after 48 hrs by SRB assay; format: functional; details: SK-BR-3, 48 h; for GI50: read-out: GI50; for CC50: read-out: LC50 (the source's name); summary of the method: as §1
# [6] = system: SK-MEL-28; assay: Cytotoxicity against human SK-MEL-28 cells after 48 hrs by SRB assay; format: functional, cell-based; details: Homo sapiens, SK-MEL-28, 48 h; for GI50: read-out: GI50; for CC50: read-out: LC50 (the source's name); summary of the method: as §1
# [7] = system: A549; assay: Cytotoxicity against human A549 cells after 48 hrs by SRB assay; format: functional, cell-based; details: Homo sapiens, A549, 48 h; for GI50: read-out: GI50; summary of the method: as §1
# [8] = system: K562; assay: Cytotoxicity against human K562 cells after 48 hrs by SRB assay; format: functional; details: K562, 48 h; for CC50: read-out: LC50 (the source's name); summary of the method: as §1
# [9] = system: PANC-1; assay: Cytotoxicity against human PANC1 cells after 48 hrs by SRB assay; format: functional; details: PANC-1, 48 h, read-out: LC50 (the source's name); summary of the method: as §1
# [10] = system: HT-29; assay: Cytotoxicity against human HT29 cells after 48 hrs by SRB assay; format: functional, cell-based; details: Homo sapiens, HT-29, 48 h; for CC50: read-out: LC50 (the source's name); summary of the method: as §1
# [11] = system: LoVo; assay: Cytotoxicity against human LoVo cells after 48 hrs by SRB assay; format: functional; details: for CC50: read-out: LC50 (the source's name)
# [12] = system: LoVo; assay: Cytotoxicity against human doxorubicin resistant LoVo cells after 48 hrs by SRB assay; format: functional; details: for CC50: read-out: LC50 (the source's name); summary of the method: as §1
# [13] = system: HeLa; assay: Cytotoxicity against human HeLa cells after 48 hrs by SRB assay; format: functional; details: read-out: LC50 (the source's name); summary of the method: as §1
# [14] = Cytotoxicity against human HeLa-APL cells after 48 hrs by SRB assay; format: functional; summary of the method: as §1
SMILES,GI50 ([1]; read-out: GI50) [nM],CC50 [1] [nM],CC50 [2] [nM],GI50 ([3]; read-out: GI50) [nM],CC50 [3] [nM],GI50 [4] [nM],GI50 ([4]; read-out: GI50) [nM],CC50 [4] [nM],CC50 [5] [nM],CC50 [6] [nM],LC50 [7] [nM],CC50 [8] [nM],CC50 [9] [nM],GI50 [10] [nM],TGI [10] [nM],CC50 [10] [nM],GI50 [11] [nM],TGI [11] [nM],CC50 [11] [nM],GI50 [12] [nM],further results
C=C1NC(=O)[C@H](Cc2ccccc2)NC(=O)[C@@H](C(C)C)NC(=O)[C@@H]([C@H](C)CC)NC(=O)[C@H](NC(=O)[C@H](NC(=O)[C@H](CCCN)NC(=O)[C@H]2CCCN2C(=O)[C@H](NC(=O)[C@@H](NC(=O)[C@@H](NC(=O)[C@H](NC(=O)CCCC(C)C)C(C)C)[C@@H](C)O)C(C)C)C(C)C)[C@H](C)CC)[C@H](C)OC(=O)[C@H](C(C)C)NC1=O,1110,730,1410,630,334,366,349,392,360,1160,1070,1950,1790,638,804,612,309,318,295,393,GI50 [1]: 901 nM; GI50 [2]: 1440 nM; TGI [2]: 1860 nM; GI50 [3]: 442 nM; TGI [5]: 412 nM; GI50 [5]: 458 nM; TGI [6]: 1130 nM; GI50 [6]: 1100 nM; TGI [7]: 1140 nM; GI50 [7]: 1200 nM; GI50 [8]: 2470 nM; TGI [8]: 3010 nM; TGI [12]: 3720 nM; CC50 [12]: 235 nM; CC50 [13]: 646 nM; GI50 [14]: 893 nM; LC50 (concentration giving 50% net cell kill) [14]: 791 nM; TGI [14]: 842 nM
C/C=C1\NC(=O)[C@H](Cc2ccccc2)NC(=O)[C@@H](C(C)C)NC(=O)[C@@H]([C@H](C)CC)NC(=O)[C@H](NC(=O)[C@H](NC(=O)[C@H](CCCN)NC(=O)[C@H]2CCCN2C(=O)[C@H](NC(=O)[C@@H](NC(=O)[C@@H](NC(=O)[C@H](NC(=O)CCCC(C)C)C(C)C)[C@@H](C)O)C(C)C)C(C)C)[C@H](C)CC)COC(=O)[C@H](C(C)C)NC1=O,5040,5370,2140,16700,33800,753,620,663,610,1180,1270,4460,8970,983,1540,1970,457,513,620,353,TGI [1]: 5210 nM; GI50 [2]: 3370 nM; TGI [2]: 3360 nM; TGI [3]: 25100 nM; TGI [6]: 1500 nM; GI50 [6]: 1900 nM; TGI [7]: 1350 nM; GI50 [7]: 1440 nM; TGI [12]: 367 nM; CC50 [12]: 384 nM; CC50 [13]: 1470 nM; GI50 [14]: 1930 nM; LC50 (concentration giving 50% net cell kill) [14]: 1320 nM; TGI [14]: 1650 nM
C/C=C1\NC(=O)[C@H](Cc2ccccc2)NC(=O)[C@@H](C(C)C)NC(=O)[C@@H]([C@H](C)CC)NC(=O)[C@H](NC(=O)[C@H](NC(=O)[C@H](CCCN)NC(=O)[C@H]2CCCN2C(=O)[C@H](NC(=O)[C@@H](NC(=O)[C@@H](NC(=O)[C@H](NC(=O)CC[C@@H](C)CC)C(C)C)[C@@H](C)O)C(C)C)C(C)C)[C@H](C)CC)[C@H](C)OC(=O)[C@H](C(C)C)NC1=O,1690,347,2030,827,1220,584,550,975,395,1670,1320,2560,2200,730,1020,2060,397,385,321,249,TGI [1]: 2200 nM; TGI [3]: 1020 nM; TGI [5]: 462 nM; GI50 [5]: 539 nM; GI50 [8]: 2070 nM; TGI [8]: 3760 nM; TGI [12]: 250 nM; CC50 [12]: 1040 nM; CC50 [13]: 1070 nM; GI50 [14]: 1280 nM; LC50 (concentration giving 50% net cell kill) [14]: 1140 nM; TGI [14]: 1200 nM
